Hits are enriched below; roughly 1.4% of the tested compounds scored in any of these assays.
CAL PDZ FP-1 – inhibitors of human CAL PDZ peptide binding; Q9HD26; purified CAL PDZ, TMR-peptide fluorescence polarization, 1 h; inhibition, % at 24.9 µM; 0.92% of 300,000 active;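 active = mean inhibition of at least 30% with at least half of replicates also reaching 30%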;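 also: 0% = DMSO neutral control and 100% = excess unlabeled competitor peptide PRC23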
DDE Tn6 FP inh – DD(E)-Tn6 binding inhibition, primary FP screen. 0.21% of 370,000 active. inhibition, % at 8.3 µM. Fibrin DD(E) TRITC-Tn6 fluorescence polarization displacement;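 active = inhibition above a per-campaign cutoff: mean of compounds within control limits plus 3 SD, cut at about 15% in these data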;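 also: 0% = median of all compound wells on the plate and 100% = blocking peptide control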
CAL PDZ FP-2 – human CAL PDZ-peptide interaction inhibition | AID 504414 | 0.02% of 330,000 active | inhibition, % at 20 µM | purified CAL PDZ, TMR-peptide fluorescence polarization, 1 h;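 active = highest replicate inhibition of at least 40%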;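 also: plate controls were DMSO neutral control wells for no effect and unlabeled competitor peptide control wells for full effect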
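Control set: unlabelled peptide and DMSO controls / Material: purified CerCALP PDZ construct / Timing: 1 h incubation at room temperature before polarization reading / Doses: 20 µM, one dose / Detection: fluorescence polarization (mP)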
Arr AP2 block – inhibitors of human beta-arrestin and AP2 interaction | FITC-arrestin peptide / GST-AP2 beads, flow cytometry; AP2 beta2 appendage carries R879A mutation | inhibition, % at 10 µM | 0.31% of 340,000 active | AID 504490;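 active = inhibition above a set limit, near 3 SD of compounds lacking own fluorescence, cut at about 54% in these data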;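 also: plate controls were DMSO wells for no effect and 5 µM unlabelled arrestin peptide for full effect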
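system = GST-tagged AP2 beta2-adaptin appendage (R879A) on 4 µm glutathione beads | reagent = FITC-labelled arrestin peptide probe, 50 nM final | schedule = compound with beads 12 min RT, then probe 1 h RT | signal = HyperCyt-sampled flow cytometry, FL1 channel, ex 488/em 535 nm | read-out = percent response from loss of bead-bound FITC fluorescence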
Tn7 DDE FP – DD(E)-Tn7 binding inhibition, primary FP screen. P02675. FP displacement of FITC-Tn7 peptide from fibrin DD(E); 0% = median of compound wells per plate. inhibition, % at 8.3 µM. 0.13% of 370,000 active;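 active = inhibition above the mean of compounds falling within the control limits plus 3 SD of them, cut at about 14% in these data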;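 also: 0% = plate median of compound wells and 100% = 10 µM Aha-Tn7 peptide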
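assay system = human clot-derived fibrin DD(E) complex | quantity = Fibrin-DD(E) at 2 µM final | timing = 10 min preincubation, 3 h with tracer, room temperature | signal = fluorescence polarization | measure = percent inhibition | benchmarks = high control wells with 10 µM unlabelled Aha-Tn7 peptide (full inhibition) | replicates = singlicate testing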
Arr AP2 CP1 – blocks beta-arrestin peptide binding to human AP2; AID 504908; inhibition, % at 10 µM; GST-AP2 beads, FITC arrestin peptide binding, flow cytometry; GST-fused beta2-adaptin appendage, R879A mutant; 2% of 1,300 active; shares compounds with Arr AP2 block;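 active = inhibition above a set limit, roughly 3 SD of non-fluorescent compound noise, cut at about 38% in these data; inactive = inhibition at or below that limit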;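 also: loss of bead fluorescence from 50 nM FITC arrestin peptide bound to appendage; 0% = negative control wells and 100% = excess unlabelled arrestin peptide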
Target sequence (P63010 whole entry, looked up, the tested form may be a part, one chain of several): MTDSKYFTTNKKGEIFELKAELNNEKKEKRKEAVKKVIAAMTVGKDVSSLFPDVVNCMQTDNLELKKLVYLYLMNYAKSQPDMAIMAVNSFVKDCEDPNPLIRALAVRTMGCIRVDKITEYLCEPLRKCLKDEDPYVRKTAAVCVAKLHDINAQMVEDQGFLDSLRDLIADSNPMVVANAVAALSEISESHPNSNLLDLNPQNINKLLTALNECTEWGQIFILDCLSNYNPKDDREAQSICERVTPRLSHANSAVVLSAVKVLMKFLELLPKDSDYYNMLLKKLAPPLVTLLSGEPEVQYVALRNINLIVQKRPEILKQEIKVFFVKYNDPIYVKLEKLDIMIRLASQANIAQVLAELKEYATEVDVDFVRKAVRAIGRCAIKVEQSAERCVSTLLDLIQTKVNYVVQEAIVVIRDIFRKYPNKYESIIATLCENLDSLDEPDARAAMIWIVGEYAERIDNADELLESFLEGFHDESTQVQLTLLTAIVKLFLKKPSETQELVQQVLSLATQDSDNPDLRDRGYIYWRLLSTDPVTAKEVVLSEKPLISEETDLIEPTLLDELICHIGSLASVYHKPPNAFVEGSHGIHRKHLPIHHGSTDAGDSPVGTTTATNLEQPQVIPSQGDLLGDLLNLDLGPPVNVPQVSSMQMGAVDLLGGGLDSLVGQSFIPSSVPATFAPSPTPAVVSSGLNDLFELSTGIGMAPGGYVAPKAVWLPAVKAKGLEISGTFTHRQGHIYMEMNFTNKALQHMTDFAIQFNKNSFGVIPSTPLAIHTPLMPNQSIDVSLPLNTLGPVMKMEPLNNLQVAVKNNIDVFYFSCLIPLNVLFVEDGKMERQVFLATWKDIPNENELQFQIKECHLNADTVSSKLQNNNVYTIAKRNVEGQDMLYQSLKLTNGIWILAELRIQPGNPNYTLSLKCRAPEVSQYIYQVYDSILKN
GST GSH counter – GST-GSH bead binding interference, counter-screen. shares compounds with Arr AP2 block. GST-fluorescein binding to GSH beads, fluorescence. inhibition, % at 10 µM. 2% of 1,300 active;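 active = inhibition above 50%, about 3 SD of the inhibition seen with non-fluorescent compounds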;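 also: fluorescein maleimide labelled GST captured on 4 micron glutathione beads; higher means more loss of bead fluorescence from quenching or blocked binding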
Numbers without * were called inactive; / = no result shown.

SMILES | CAL PDZ FP-1 | DDE Tn6 FP inh | CAL PDZ FP-2 | Arr AP2 block | Tn7 DDE FP | Arr AP2 CP1 | GST GSH counter
CCOC(=O)C1=C(COC(=O)CCc2ccccc2)NC(=O)NC1C (stereo not given) | -6.0 | -0.1 | -0.7 | 3.0 | -11.8 | -6.7 | -2.4
CCOC(=O)C1(CCCc2ccccc2)CCN(Cc2nccn2CC)CC1 | -0.3 | -6.1 | -2.1 | 4.0 | 6.5 | / | /
COc1ccccc1NS(=O)(=O)c1cc(C(=O)N2CCN(C(=O)c3ccco3)CC2)ccc1F | / | 6.6 | 0.7 | 6.8 | 2.4 | / | /
CCC(=O)Nc1ccc(-c2ccc(N3CCN(C)CC3)nn2)cc1 | -1.6 | / | -2.4 | 54.6* | / | -2.7 | -4.0
O=c1cc(-c2cccc(Br)c2)nc(-c2ccccc2F)o1 | -3.7 | -3.0 | -3.8 | 15.8 | -6.3 | / | /
Cc1cccc(Cn2cc(CN3CC(N4CCN(CCOC(=O)c5cc6ccccc6o5)CC4)CS3(=O)=O)nn2)c1 (stereo not given) | / | 4.2 | / | / | 4.3 | / | /
CCOC(=O)C1=C(COC(=O)COc2cccc(C)c2C)NC(=O)NC1C (stereo not given) | -6.5 | -8.6 | 0.5 | -10.5 | 9.8 | 0.2 | 3.2
Cc1cccc(NS(=O)(=O)c2cccc(C(=O)NCC3(N4CCCCC4)CCCCC3)c2)c1 | 4.5 | 7.2 | -2.3 | -10.4 | 1.5 | -5.1 | -3.4
O=[N+]([O-])c1ccc(CNc2ccc(Cl)cc2)s1 | 11.8 | -0.3 | -0.3 | 4.5 | -2.9 | / | /
CCOC(=O)c1c(C)[nH]c(C(=O)CN2C(=O)C(=O)N(CC(C)C)C2=O)c1C | -0.6 | 5.2 | 3.1 | 55.6* | 1.7 | 0.3 | -2.7
NC1=[N+](Cc2ccccc2)C(Cc2ccccc2)C2C(=C3CCCCC3n3c(=O)n(-c4ccccc4)c(=O)n32)N1 (stereo not given) | / | -8.8 | / | / | 7.0 | / | /
COc1cc(C)c(S(=O)(=O)N2CCCC2)cc1C(C)C | 1.6 | -2.0 | -0.7 | 57.2* | -10.9 | -4.9 | 2.3
Cc1cccc2c1c1ccc3c(c1n2C)C(=O)C=CC3=O | -5.0 | -0.1 | -1.2 | 67.2* | -3.1 | 49.4* | 0.2
O=[N+]([O-])c1ccc(CNc2cccc(Cl)c2)s1 | -6.9 | 6.5 | -0.9 | 60.4* | 6.8 | -7.2 | 1.1
CCCC1(c2ccccc2)NC(=O)N(CC(=O)Nc2ccc3c(c2)OCCO3)C1=O (stereo not given) | -0.2 | 1.7 | 0.7 | 65.3* | 3.1 | 19.5 | 1.5
CCN(CC)S(=O)(=O)c1ccc2c(c1)nc(CCC(=O)Nc1cccc(C(F)(F)F)c1)n2CC | -4.0 | 7.8 | -0.5 | 85.0* | -2.6 | 1.2 | 1.9
Cn1cc(CN2CCN(Cc3ccccc3)C(CCO)C2)c(-c2ccccc2)n1 (stereo not given) | -1.3 | -1.8 | -2.1 | -0.7 | 2.4 | / | /
CCOc1ccc(NS(=O)(=O)c2cccc(C(=O)NCC3(N(C)C)CCCCC3)c2)cc1 | -2.4 | 0.8 | 0.4 | -4.7 | -6.7 | 5.3 | -12.3
C/C(=N\NC(=O)c1ccccc1OCCOc1ccccc1)c1ccccc1F | -2.0 | 0.2 | -5.6 | 75.7* | -1.1 | -16.8 | -1.4
Cc1cc(OC(C)C(=O)NCc2ccncc2)c2c(C)cc(=O)oc2c1 (stereo not given) | 1.9 | -0.5 | -0.1 | 16.0 | 4.0 | / | /
COc1cc(OC)cc(C(=O)NCC(=O)OCc2nc3ccccc3s2)c1 | -4.8 | -2.8 | -1.4 | 55.4* | 10.6 | 1.2 | 5.0
COc1ccc(CN(CCN2CCOCC2)C(=O)c2cc(Cl)ccc2F)cc1OC | / | -0.5 | / | / | 0.3 | / | /
O=C(N/N=C/c1ccc(C(=O)O)cc1)C(=O)N1CCCCCC1 | -1.4 | 4.3 | 0.1 | 16.3 | 7.2 | / | /
CCn1ncc(Br)c1C(=O)NC1CCCCCCC1 | -4.0 | 2.0 | -2.9 | 60.0* | -2.1 | -3.5 | -8.3
COc1cc(C=C2NC(=O)NC2=O)ccc1O | / | 6.5 | / | / | -3.6 | / | /
SMILES | CAL PDZ FP-1 | DDE Tn6 FP inh | CAL PDZ FP-2 | Arr AP2 block | Tn7 DDE FP | Arr AP2 CP1 | GST GSH counter
COc1ccccc1CN1CCN(Cc2ccco2)CC1 | 8.0 | 7.7 | 0.9 | -10.7 | 2.8 | / | /
CC(C)CNC(=O)C(=O)NC1CCCC1 | -2.1 | 0.1 | -5.0 | 8.2 | 2.7 | / | /
CC1CN(C(=O)CSc2cn(CC(=O)N3CCOCC3)c3ccccc23)CC(C)O1 (stereo not given) | 3.1 | -9.7 | 0.2 | -12.8 | 3.8 | / | /
COc1ccccc1OCCC(=O)Nc1ccc2c(c1)OCO2 | -0.4 | -6.5 | 0.6 | 57.0* | -2.0 | 1.1 | -0.8
COc1cc(OC)c2c(O)c3c(=O)cc(C)oc3c(-c3c(OC)cc4cc5c(c(O)c4c3O)C(=O)CC(C)(O)O5)c2c1 (stereo not given) | / | -6.1 | / | / | -1.4 | / | /
COc1cc(OC)cc(C(=O)/C=C2\Sc3ccccc3N2C)c1 | 0.3 | -5.5 | -1.9 | 21.7 | -8.2 | / | /
COC(=O)[C@]12C[C@H](CC(=O)NCC3CCCCC3)C(=O)N(CCc3ccc(OC)c(OC)c3)C1=C[C@H](COCc1ccccc1)O[C@@H]2C | / | -3.4 | / | / | 1.5 | / | /
CO/N=C/C(c1ccc(Cl)nc1)S(=O)(=O)c1ccccc1 (stereo not given) | 0.0 | 6.7 | -0.6 | 57.4* | -7.6 | 13.9 | -2.7
CCOC(=O)N[C@H](C(=O)N1CCC[C@H]1C(=O)NCCc1ccccc1Cl)c1ccccc1 | / | -6.7 | / | / | 5.4 | / | /
Cc1ccccc1NC(=O)C1CCCN1S(=O)(=O)c1cccnc1 (stereo not given) | / | -2.6 | / | / | -6.7 | / | /
O=C1CCC[C@H]2Cc3nc4ccccc4cc3C[C@]23CCCN13 | / | 5.2 | / | / | -4.1 | / | /
COc1cc(-c2c(C(C)=O)c(C)nc3c2C(=O)c2ccccc2-3)cc(OC)c1OC | -0.9 | -2.8 | -0.2 | 59.2* | -3.3 | 5.7 | -1.6
CCNC(=S)N/N=C/c1sc(N2CCCCC2)nc1-c1cccs1 | -9.1 | 3.9 | 2.0 | 105.6* | 1.3 | -0.4 | -2.9
CCOC(=O)C1=C(COC(=O)COc2ccc(OCC)cc2)NC(=O)NC1C (stereo not given) | -1.7 | 5.3 | -2.8 | 15.6 | 4.8 | -7.7 | -7.3
CCOC(=O)c1c(NC(C)=O)sc2c(O)c(CN3CCN(CC)CC3)ccc12 | 0.6 | -0.3 | -1.6 | 63.8* | -5.6 | 14.5 | 1.6
CCOC(=O)C1CCN(c2cc3c(cc2NC(=O)c2ccc(F)cc2)n(C)c(=O)n3C)CC1 | / | 3.8 | 1.1 | 36.1 | 1.9 | -8.6 | -4.6
O=C(NC(=S)Nn1cnnc1)c1ccccc1 | -5.1 | 2.5 | -0.2 | 0.7 | 0.2 | / | /
O=S(=O)(c1ccccc1)N1CCN=C1SCc1ccc(Cl)c(Cl)c1 | -4.1 | 3.9 | -1.1 | -80.3 | 4.1 | / | /
CC1(c2ccc3ccccc3c2)NC(=O)N(CC(=O)N2CCN(S(=O)(=O)c3ccccc3F)CC2)C1=O (stereo not given) | / | 5.2 | -0.4 | -9.6 | -3.5 | / | /

Screens: PubChem BioAssay, several laboratories
